pEC50: −log10 of the molar value. The source made the active and inactive calls. The rule behind the calls is not given here.
Legend:
[1] = Inhibition of glucose-induced insulin secretion in rat pancreatic islets assessed as residual insulin release level at 10 uM preincubated for 30 mins measured after 90 mins radioimmunology analysis; assay type: functional
Outline: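 Batches of 10 rat islets preincubated 30 min at 37 °C in bicarbonate salt medium with 2.8 mM glucose and 0.5% albumin, gassed O2/CO2 (95/5). Then incubated 90 min at 37 °C with 16.7 mM glucose plus drug. Insulin measured by radioimmunoassay against a rat insulin standard and expressed as % of drug-free 16.7 mM glucose control. Mean ± SEM (n).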

Thoracic aorta [2] = assay: Myorelaxant activity in endothelium-free rat thoracic aorta assessed as inhibition of 30 mM of KCl-induced contraction; assay type: functional, tissue-based
Outline: (§1)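 Transverse thoracic aorta rings (3–4 mm), cleaned of fat and connective tissue and equilibrated 60 min, recorded isometrically by force transducer. Contraction induced with 30 or 80 mM KCl. After tension stabilized, drug added cumulatively up to maximal relaxation or 300 µM. Glibenclamide at 1 or 10 µM present throughout where stated. EC50 is the concentration giving 50% inhibition of the KCl plateau, from concentration-response curves. Mean ± SEM (n).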

Thoracic aorta [3] = assay: Myorelaxant activity in endothelium-free rat thoracic aorta assessed as inhibition of 80 mM of KCl-induced contraction; assay type: functional, tissue-based; outline: as §1
Thoracic aorta [4] = assay: Myorelaxant activity in endothelium-free rat thoracic aorta assessed as inhibition of 30 mM of KCl-induced contraction in presence of 10 uM of KATP channel blocker glibenclamide; assay type: functional, tissue-based; outline: as §1
Thoracic aorta [5] = assay: Ratio of EC50 for myorelaxant activity in endothelium-free rat thoracic aorta presence of 1 uM of KATP channel blocker glibenclamide to EC50 for myorelaxant activity in endothelium-free rat thoracic aorta absence of KATP channel blocker glibenclamide; assay type: functional; outline: as §1
Thoracic aorta [6] = assay: Myorelaxant activity in endothelium-free rat thoracic aorta assessed as inhibition of 30 mM of KCl-induced contraction in presence of 1 uM of KATP channel blocker glibenclamide; assay type: functional, tissue-based; outline: as §1
Thoracic aorta [7] = assay: Ratio of EC50 for myorelaxant activity in endothelium-free rat thoracic aorta presence of 10 uM of KATP channel blocker glibenclamide to EC50 for myorelaxant activity in endothelium-free rat thoracic aorta absence of KATP channel blocker glibenclamide; assay type: functional; outline: as §1
Thoracic aorta [8] = assay: Inhibition of 80 mM of KCl-induced Ca2+ outflow in endothelium-free rat thoracic aorta assessed 45Ca outflow per min at 30 uM (reference value: 6.06 +/- 0.36%); assay type: functional; set-up: scale not given: the % may be the effect or the level left
Thoracic aorta [9] = assay: Effect on 86Rb fractional flow rate in endothelium-free rat thoracic aorta at 25 to 100 uM; assay type: functional, tissue-based
Outline: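 Prelabelled 86Rb (42K substitute) efflux: pairs of 2 mm aortic rings preincubated 30 min at 37 °C in bicarbonate salt solution gassed O2/CO2 (95/5), loaded 60 min with 86Rb, washed, then perifused at 1.0 mL/min with 30 mM K+ medium throughout. Effluent collected per min from 31st to 90th min. Fractional outflow rate (% of instantaneous ring content per min) from scintillation counts.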

Row | Structure (SMILES) | pEC50 (Thoracic aorta [2]) | Activity [1] [%] | also measured
1 | CC1=Nc2ccc(Cl)cc2S(=O)(=O)N1 [DIAZOXIDE] | 4.58 | 80.8 | pEC50 (Thoracic aorta [3]): < 3.52; inhibition (Thoracic aorta [4]): Dose-dependent effect; Ratio EC50 (Thoracic aorta [5]): 4.4; inhibition (Thoracic aorta [6]): Dose-dependent effect; Ratio EC50 (Thoracic aorta [7]): 8
2 | CCS(=O)(=O)Nc1ccc2c(c1)C(NC(=S)Nc1ccc(C#N)cc1)CC(C)(C)O2 (centres undefined) | 4.92 | 57.9 | 
3 | COc1ccc(CCN(C)CCCC(C#N)(c2ccc(OC)c(OC)c2)C(C)C)cc1OC (centres undefined) [VERAPAMIL] | 7.51 |  | pEC50 (Thoracic aorta [3]): 7.28; pEC50 (Thoracic aorta [4]): 7.46; pEC50 (Thoracic aorta [6]): 7.42; inhibition (Thoracic aorta [2]): Dose-dependent effect
4 | CCS(=O)(=O)Nc1ccc2c(c1)C(NC(=O)Nc1ccc(C#N)cc1)CC(C)(C)O2 (centres undefined) | 4.93 | 73.6 | 
5 | CCS(=O)(=O)Nc1ccc2c(c1)C(NC(=O)Nc1cccc(Cl)c1)CC(C)(C)O2 (centres undefined) | 4.76 | 72.1 | 
6 | CCS(=O)(=O)Nc1ccc2c(c1)C(NC(=O)Nc1ccc(Cl)cc1)CC(C)(C)O2 (centres undefined) | < 5.00 | 78.1 | 
7 | CC1(C)CC(NC(=S)Nc2cccc(C#N)c2)c2cc(NS(C)(=O)=O)ccc2O1 (centres undefined) | 5.01 | 91.7 | 
8 | CC1(C)CC(NC(=S)Nc2ccc(Cl)cc2)c2cc(NS(C)(=O)=O)ccc2O1 (centres undefined) | 4.94 | 63.9 | 

Further lines, with some results ahead:

Row | pEC50 (Thoracic aorta [2]) | Structure (SMILES) | Activity [1] [%] | also measured
9 | 5.01 | CCS(=O)(=O)Nc1ccc2c(c1)C(NC(=S)Nc1cccc(Cl)c1)CC(C)(C)O2 (centres undefined) | 54.3 | 
10 | 4.94 | CC1(C)CC(NC(=S)Nc2ccc(C#N)cc2)c2cc(NS(C)(=O)=O)ccc2O1 (centres undefined) | 81.7 | 
11 | 4.92 | CCS(=O)(=O)Nc1ccc2c(c1)C(NC(=S)Nc1cccc(C#N)c1)CC(C)(C)O2 (centres undefined) | 64.7 | 
12 | 4.70 | CC1(C)CC(NC(=O)Nc2ccc(C#N)cc2)c2cc(NS(C)(=O)=O)ccc2O1 (centres undefined) | 81.6 | 
13 | 4.82 | CC1(C)CC(NC(=O)Nc2cccc(Cl)c2)c2cc(NS(C)(=O)=O)ccc2O1 (centres undefined) | 94.5 | 
14 | 5.02 | CCS(=O)(=O)Nc1ccc2c(c1)C(NC(=O)Nc1cccc(C#N)c1)CC(C)(C)O2 (centres undefined) | 75.6 | 
15 | 6.89 | CC1(C)Oc2ccc(C#N)cc2C(N2CCCC2=O)C1O (racemic) [CROMAKALIM] | 94.4 | pEC50 (Thoracic aorta [3]): 3.86; pEC50 (Thoracic aorta [4]): 4.54; inhibition (Thoracic aorta [4]): Dose-dependent effect; Ratio EC50 (Thoracic aorta [5]): 10; pEC50 (Thoracic aorta [6]): 5.60; inhibition (Thoracic aorta [6]): Dose-dependent effect; Ratio EC50 (Thoracic aorta [7]): 130
16 | 5.01 | CC1(C)CC(NC(=S)Nc2cccc(Cl)c2)c2cc(NS(C)(=O)=O)ccc2O1 (centres undefined) | 69.2 | pEC50 (Thoracic aorta [3]): 4.77; pEC50 (Thoracic aorta [4]): 4.80; Activity (Thoracic aorta [8]): 3.68%; pEC50 (Thoracic aorta [6]): 4.78; inhibition (Thoracic aorta [2]): Dose-dependent effect; Activity (Thoracic aorta [9]): inactive
17 | 5.03 | CC1(C)CC(NC(=O)Nc2cccc(C#N)c2)c2cc(NS(C)(=O)=O)ccc2O1 (centres undefined) | 84.4 | 
18 | < 4.52 | CC1(C)CC(NC(=O)Nc2ccc(Cl)cc2)c2cc(NS(C)(=O)=O)ccc2O1 (centres undefined) | 88.5 | 
19 | 5.29 | CCS(=O)(=O)Nc1ccc2c(c1)C(NC(=S)Nc1ccc(Cl)cc1)CC(C)(C)O2 (centres undefined) | 49.1 | 

From ChEMBL document CHEMBL3259788, “Influence of the alkylsulfonylamino substituent located at the 6-position of 2,2-dimethylchromans structurally related to cromakalim: from potassium channel openers to calcium entry blockers?” (Eur J Med Chem, 2014)
